# Experimental data published in publication PMC2975065 (Journal of molecular biology, 2010).
# Read-outs that look alike come from different tables or passages of the source.
# What was measured:
# [1] = target: DiscI (Discoidin I, isoform A) (Dictyostelium discoideum, UniProt P02886, S2A); assay: Isothermal titration microcalorimetry; assay type: binding; details: ITC; for n (stoichiometry, fitted): n fitted to the curve for high affinity ligands
# DiscII (Discoidin II) [2] = target: T1, DiscII (Discoidin II) (Dictyostelium discoideum, UniProt P42530); details: ITC, taken from ref [29]; cited from earlier work
# T1 sequence (P42530 1-257): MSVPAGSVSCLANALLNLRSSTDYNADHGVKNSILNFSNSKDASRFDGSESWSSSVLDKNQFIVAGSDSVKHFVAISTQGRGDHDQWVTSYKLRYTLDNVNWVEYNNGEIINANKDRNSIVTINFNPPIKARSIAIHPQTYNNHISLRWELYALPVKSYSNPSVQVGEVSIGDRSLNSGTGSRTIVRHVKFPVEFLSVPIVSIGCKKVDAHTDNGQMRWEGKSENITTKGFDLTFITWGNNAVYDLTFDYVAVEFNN
# DiscII (Discoidin II) [3] = target: T1, DiscII (Discoidin II); assay: Isothermal titration microcalorimetry; assay type: binding; details: for -TΔS / -ΔG / -ΔH: DiscII, ITC, 25 °C, ligands marked c only one experiment
# In short: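 Run on a VP-ITC at 25 °C in 20 mM Tris-HCl pH 7.5, 150 mM NaCl, with sugar and protein in the same buffer. Thirty 10 μL injections of 2–40 mM sugar, 5 min apart, went into 0.15 mM lectin in the cell, stirred at 310 rpm. Sugar-into-buffer controls were run. Data were fitted to a single-site model giving Ka and ΔH (n fixed at 1 for weak ligands), with ΔG and ΔS derived. Runs were at least duplicated, or single where material was short.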
# DiscI (Discoidin I) = DiscI (Discoidin I) (Dictyostelium discoideum, UniProt P02886, S2A); assay: Glycan microarray analysis of Alexa 488-labelled DiscI; assay type: binding; details: DiscI at 0.04 μg ml^-1; printed glycan arrays version 3.1
# DiscII (Discoidin II) [4] = target: T1, DiscII (Discoidin II); assay: Glycan microarray analysis of Alexa 488-labelled DiscII; assay type: binding; details: DiscII at 0.5 μg ml^-1; printed glycan arrays version 3.1
# In short: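 Recombinant protein labelled with Alexa Fluor 488-TFP following the maker's protocol, then desalted on a polyacrylamide column. Screened on the Consortium for Functional Glycomics printed array v3.1 by the standard procedure, over 0.01–200 μg ml^-1 lectin. Binding read as fluorescence intensity.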
# [5] = 20 mM Tris-HCl pH 7.5, 150 mM NaCl, 25 °C, averaged over two or three experiments
# [6] = KD, 20 mM Tris-HCl pH 7.5, 150 mM NaCl, 25 °C, averaged over two or three experiments
# Chain of DiscI (Discoidin I, isoform A) (P02886 whole entry S2A, canonical isoform): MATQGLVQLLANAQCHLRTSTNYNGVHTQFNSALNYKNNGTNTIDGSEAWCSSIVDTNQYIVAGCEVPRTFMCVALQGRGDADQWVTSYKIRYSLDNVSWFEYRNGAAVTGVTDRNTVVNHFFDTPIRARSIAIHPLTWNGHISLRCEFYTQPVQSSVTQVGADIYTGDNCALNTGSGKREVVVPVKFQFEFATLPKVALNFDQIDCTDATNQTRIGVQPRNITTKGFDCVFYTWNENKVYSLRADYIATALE
# Chain of DiscI (Discoidin I) (P02886 whole entry S2A): as the sequence (P02886 whole entry S2A, canonical isoform) above
SMILES,"Kd [1, 5] [mM]",-TΔS ([1]; 25 °C) [kcal/mol],-ΔG ([1]; 25 °C) [kcal/mol],-ΔH ([1]; 25 °C) [kcal/mol],Kd (DiscII (Discoidin II) [3]) [mM],-TΔS (DiscII (Discoidin II) [3]) [kcal/mol],-ΔG (DiscII (Discoidin II) [3]) [kcal/mol],"Kd [1, 6] [mM]","binding on glycan array (fluorescence intensity, in words) (DiscI (Discoidin I))",Kd ([1]; Kd) [mM],also measured
"CC(=O)N[C@H]1C(O)O[C@H](CO)[C@H](O)[C@@H]1O (mixture of isomers) [GalNAc, N-acetylgalactosamine]",0.302 ± 0.027,3.18 ± 1.43,4.78 ± 0.048,7.98 ± 1.39,,,,,,,Kd [1]: 0.3 mM; -TΔS (DiscII (Discoidin II) [2]): 0.837 kcal/mol; -ΔG (DiscII (Discoidin II) [2]): 4.02 kcal/mol; -ΔH (DiscII (Discoidin II) [2]): 4.85 kcal/mol; Kd (DiscII (Discoidin II) [2]): 1.11 mM
"CC(=O)N[C@H]1C(O)O[C@H](CO)[C@@H](O[C@@H]2O[C@H](CO)[C@H](O)[C@H](O)[C@H]2O)[C@@H]1O (stereo partly drawn) [Gal1β1-4GlcNAc (LacNAc), Galβ1-4GlcNAc]",,5.57 ± 0.478,3.59 ± 0.048,9.18 ± 0.526,1.22 ± 0.023,4.9 ± 0.096,3.99 ± 0.12,2.39 ± 0.17,,,Kd (in words) [1]: millimolar range
"CC(=O)N[C@H]1C(O)O[C@H](CO)[C@H](O)[C@@H]1O[C@@H]1O[C@H](CO)[C@H](O)[C@H](O)[C@H]1O (stereo partly drawn) [Gal1β-3GalNAc, Galβ1-3GalNAc]",,4.66 ± 0.359,6.24 ± 0.096,10.9 ± 0.263,1.38,6.21,3.9,0.0272 ± 0.0046,binds,0.027,"-ΔH (DiscII (Discoidin II) [3]): 10.1 kcal/mol; increase in DiscI affinity when compared to GalNAc monosaccharide [1]: tenfold increase; n (stoichiometry, fitted) [1]: 1.03± 0.01"
CC(=O)N[C@H]1[C@H](O[C@H]2[C@@H](O)[C@@H](CO)OC(O)[C@@H]2O)O[C@H](CO)[C@H](O)[C@@H]1O (stereo partly drawn) [GalNAcβ1-3Gal],,6.886 ± 0.669,5.86 ± 0.072,12.7 ± 0.693,1.11,6.88,4.02,0.0494 ± 0.0015,less strongly,~0.05,"-ΔH (DiscII (Discoidin II) [3]): 10.9 kcal/mol; increase in DiscI affinity when compared to GalNAc monosaccharide [1]: tenfold increase; n (stoichiometry, fitted) [1]: 0.81 ± 0.01"
"O=C[C@H](O)[C@@H](O)[C@@H](O)[C@H](O)CO [Galactose, galactose]",,4.09 ± 1.79,3.3 ± 0.024,7.41 ± 1.77,,,,3.77 ± 0.2,,3 to 4,
"CC(=O)N[C@H]1[C@H](OC[C@H]2OC(O)[C@H](NC(C)=O)[C@@H](O)[C@H]2O)O[C@H](CO)[C@@H](O[C@@H]2O[C@H](CO)[C@H](O)[C@H](O)[C@H]2O)[C@@H]1O (stereo partly drawn) [Galβ1-4GlcNAcβ1-6GalNAc (n° 149), Galβ1-4GlcNAcβ1-6GalNAc]",,,,,,,,,,,"binding on glycan array (fluorescence intensity, in words) (DiscII (Discoidin II) [4]): highest affinity"
"CC(=O)NC1C(OC2C(O)C(CO)OC(O)C2NC(C)=O)OC(CO)C(O)C1O (stereo not drawn) [GlcNAcβ1-3GalNAc (n° 159), GlcNAcβ1-3GalNAc]",,,,,,,,,binds,,
CO[C@H]1O[C@H](CO)[C@H](O)[C@H](O)[C@H]1O [αMeGalactoside],8.39 ± 0.7,7.29 ± 1.46,2.82 ± 0.048,10.1 ± 1.41,,,,,,,
"COC1OC(CO)C(O)C(O)C1O (stereo not drawn) [βMeGalactoside, β–Methyl-galactoside]",2.96 ± 0.27,6.19 ± 0.526,3.44 ± 0.048,9.63 ± 0.574,,,,,,,-TΔS (DiscII (Discoidin II) [2]): 1.6 kcal/mol; -ΔG (DiscII (Discoidin II) [2]): 4.16 kcal/mol; -ΔH (DiscII (Discoidin II) [2]): 5.81 kcal/mol; Kd (DiscII (Discoidin II) [2]): 0.952 mM
